What was measured:
Format in all cases: functional
IGROV-1 = assay: Anticancer activity against human IGROV1 cells after 48 hrs; conditions: IGROV-1, 48 h
Outline: (§1)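 NCI Drug Evaluation Branch 60-cell-line screen across leukemia, melanoma, lung, colon, CNS, ovarian, renal, prostate and breast panels. The incubation period is 48 h. Parameters are derived from dose–response data: GI50 is the concentration giving 50% decrease in net growth, TGI is total growth inhibition, and LC50 is net 50% loss of initial cells. Values beyond the tested range are reported as greater or less than the maximum or minimum concentration.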

SK-OV-3 = assay: Anticancer activity against human SKOV3 cells after 48 hrs; conditions: SK-OV-3, 48 h
Outline: (§2)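 NCI 60-line panel protocol with a 48 h incubation. Per line: GI50 = concentration giving 50% decrease in net cell growth; TGI = total growth inhibition; LC50 = net 50% loss of initial cells. When the level was not reached or was exceeded, the value is given as greater or less than the highest or lowest concentration tested.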

MCF7 = assay: Anticancer activity against human MCF7 cells after 48 hrs; conditions: MCF7, 48 h; outline: as §1
A549 = assay: Anticancer activity against human A549 cells after 48 hrs; conditions: A549, 48 h; outline: as §1
KM12 = assay: Anticancer activity against human KM12 cells after 48 hrs; conditions: KM12, 48 h; outline: as §1
Rattus norvegicus [1] = assay: Antiinflammatory activity in Wistar rat assessed as inhibition of carrageenan-induced hind paw edema at 20 mg/kg, po administered 30 mins before carrageenan challenge measured after 3 hrs by plethysmometer
Outline: (§3)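 Wistar rats of either sex, 150–175 g, fasted 16 h, n = 6 per group. Compound given orally at 20 mg/kg as a suspension in 1% CMC in water (10 mL/kg); controls got vehicle only. After 30 min, 0.1 mL of 1% carrageenan in saline was injected subplantar into the left hind paw. Paw volume was measured by plethysmometer at 0, 3 and 5 h. Inhibition = (1 − Vt/Vc) × 100, reported as mean ± SEM.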

SNB-75 = assay: Anticancer activity against human SNB75 cells after 48 hrs; conditions: SNB-75, 48 h; outline: as §2
OVCAR-4 = assay: Anticancer activity against human OVCAR4 cells after 48 hrs; conditions: OVCAR-4, 48 h; outline: as §2
CCRF-CEM = assay: Anticancer activity against human CCRF-CEM cells after 48 hrs; outline: as §1
Rattus norvegicus [2] = assay: Antiinflammatory activity in Wistar rat assessed as inhibition of carrageenan-induced hind paw edema at 20 mg/kg, po administered 30 mins before carrageenan challenge measured after 5 hrs by plethysmometer; outline: as §3
HCC 2998 = assay: Anticancer activity against human HCC2998 cells after 48 hrs; conditions: HCC 2998, 48 h; outline: as §1
K562 = assay: Anticancer activity against human K562 cells after 48 hrs; conditions: K562, 48 h; outline: as §1
786-0 = assay: Anticancer activity against human 786-0 cells after 48 hrs; conditions: 786-0, 48 h; outline: as §1
SK-MEL-2 = assay: Anticancer activity against human SK-MEL-2 cells after 48 hrs; conditions: SK-MEL-2, 48 h; outline: as §2
A498 = assay: Anticancer activity against human A498 cells after 48 hrs; conditions: A498, 48 h; outline: as §1
SF-539 = assay: Anticancer activity against human SF539 cells after 48 hrs; conditions: SF-539, 48 h; outline: as §2
MDA-MB-435 = assay: Anticancer activity against human MDA-MB-435 cells after 48 hrs; conditions: MDA-MB-435, 48 h; outline: as §1
NCI-H460 = assay: Anticancer activity against human NCI-H460 cells after 48 hrs; conditions: NCI-H460, 48 h; outline: as §2
NCI-H23 = assay: Anticancer activity against human NCI-H23 cells after 48 hrs; conditions: NCI-H23, 48 h; outline: as §2
EKVX = assay: Anticancer activity against human EKVX cells after 48 hrs; outline: as §1
NCI-H226 = assay: Anticancer activity against human NCI-H226 cells after 48 hrs; conditions: NCI-H226, 48 h; outline: as §2
RXF 393 = assay: Anticancer activity against human RXF393 cells after 48 hrs; conditions: RXF 393, 48 h; outline: as §2
SW-620 = assay: Anticancer activity against human SW620 cells after 48 hrs; conditions: SW-620, 48 h; outline: as §2
SF-268 = assay: Anticancer activity against human SF268 cells after 48 hrs; conditions: SF-268, 48 h; outline: as §2
SK-MEL-28 = assay: Anticancer activity against human SK-MEL-28 cells after 48 hrs; conditions: SK-MEL-28, 48 h; outline: as §2
OVCAR-3 = assay: Anticancer activity against human OVCAR3 cells after 48 hrs; conditions: OVCAR-3, 48 h; outline: as §2
NCI/ADR-RES = assay: Anticancer activity against human NCI/ADR-RES cells after 48 hrs; outline: as §2
UACC-62 = assay: Anticancer activity against human UACC62 cells after 48 hrs; conditions: UACC-62, 48 h
Outline: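 NCI ~60 human tumour cell line panel with a 48 h incubation. GI50 is the concentration giving a 50% fall in net growth, TGI gives total growth inhibition, and LC50 gives a net 50% loss of initial cells. An effect not reached or exceeded is reported as greater or less than the highest or lowest concentration tested.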

HCT-15 = assay: Anticancer activity against human HCT15 cells after 48 hrs; conditions: HCT-15, 48 h; outline: as §1
[3] = read-out: LC50 (the source's name)

Work on `COc1ccc(C2CC(c3cc(Cl)c(C)cc3O)=NN2c2ccc(S(N)(=O)=O)cc2)cc1OC` (stereo not given) yielded a GI50 (IGROV-1) of 2.34 µM, an LC50 (net 50% loss of initial cells) (IGROV-1) of 28.8 µM and a TGI (IGROV-1) of 5.46 µM. It also gave a GI50 (SK-OV-3) of 4.51 µM, a TGI (SK-OV-3) of 38.3 µM and a CC50 (SK-OV-3; [3]) of over 100 µM. It also gave a GI50 (MCF7) of 3.07 µM, an LC50 (MCF7) of over 100 µM and a TGI (MCF7) of 13.6 µM. For the same molecule, the GI50 (A549) was 3.54 µM, the LC50 (net 50% loss of initial cells) (A549) was over 100 µM and the TGI (A549) was 19.7 µM. It also gave a GI50 (KM12) of 3.07 µM, an LC50 (concentration causing net 50% loss of initial cells) (KM12) of 49.2 µM and a TGI (KM12) of 8.77 µM. For the same molecule, the inhibition in vivo at 20 mg/kg (Rattus norvegicus [1]) was 60.5%, the GI50 (SNB-75) was 2.7 µM and the TGI (SNB-75) was 97.2 µM. It also gave a CC50 (SNB-75; [3]) of over 100 µM, a GI50 (OVCAR-4) of 4.18 µM and an LC50 (OVCAR-4) of over 100 µM. For the same molecule, the GI50 (CCRF-CEM) was 5.35 µM, the LC50 (concentration causing net 50% loss of initial cells) (CCRF-CEM) was over 100 µM and the TGI (CCRF-CEM) was over 100 µM. The inhibition in vivo at 20 mg/kg (Rattus norvegicus [2]) was 68.3%, the GI50 (HCC 2998) was 2.72 µM and the LC50 (net 50% loss of initial cells) (HCC 2998) was 27.4 µM. It also gave a TGI (HCC 2998) of 7.25 µM, a GI50 (K562) of 3.18 µM and an LC50 (concentration killing 50% of initial cells) (K562) of over 100 µM. It also gave a GI50 (786-0) of 2.37 µM, a TGI (786-0) of 5.04 µM and a CC50 (786-0; [3]) of over 100 µM. For the same molecule, the GI50 (SK-MEL-2) was 5.87 µM, the LC50 (SK-MEL-2) was over 100 µM and the TGI (SK-MEL-2) was 32.7 µM. The GI50 (A498) was 3.98 µM, the TGI (A498) was 24.7 µM and the CC50 (A498; [3]) was over 100 µM. The GI50 (SF-539) was 2.1 µM, the LC50 (concentration causing net 50% loss of initial cells) (SF-539) was 12 µM and the TGI (SF-539) was 4.75 µM. It also gave a GI50 (MDA-MB-435) of 3.97 µM, a TGI (MDA-MB-435) of 24 µM and a CC50 (MDA-MB-435; [3]) of over 100 µM. It also gave a GI50 (NCI-H460) of 2.5 µM, an LC50 (50% lethal concentration) (NCI-H460) of 22 µM and a TGI (NCI-H460) of 5.85 µM. The GI50 (NCI-H23) was 3.11 µM, the LC50 (concentration killing 50% of initial cells) (NCI-H23) was over 100 µM and the TGI (NCI-H23) was 13.6 µM. The GI50 (EKVX) was 4.15 µM, the TGI (EKVX) was 100 µM and the CC50 (EKVX; [3]) was over 100 µM. It also gave a GI50 (NCI-H226) of 5.62 µM, a TGI (NCI-H226) of 23.1 µM and a CC50 (NCI-H226; [3]) of 86.4 µM. The GI50 (RXF 393) was 2.88 µM, the LC50 (RXF 393) was 31.4 µM and the TGI (RXF 393) was 7.52 µM. The GI50 (SW-620) was 4.08 µM, the TGI (SW-620) was 26.6 µM and the CC50 (SW-620; [3]) was over 100 µM. For the same molecule, the GI50 (SF-268) was 4.74 µM, the LC50 (concentration killing 50% of initial cells) (SF-268) was over 100 µM and the GI50 (SK-MEL-28) was 4.29 µM. For the same molecule, the TGI (SK-MEL-28) was 17.7 µM, the CC50 (SK-MEL-28; [3]) was 62.7 µM and the GI50 (OVCAR-3) was 3.37 µM. It also gave an LC50 (concentration giving 50% net loss of initial cells) (OVCAR-3) of 77.5 µM, a TGI (OVCAR-3) of 9.8 µM and a GI50 (NCI/ADR-RES) of 3.39 µM. For the same molecule, the TGI (NCI/ADR-RES) was 14.1 µM, the CC50 (NCI/ADR-RES; [3]) was over 100 µM and the GI50 (UACC-62) was 3.13 µM. It also gave an LC50 (UACC-62) of 43.3 µM, a TGI (UACC-62) of 12.9 µM and a GI50 (HCT-15) of 3.32 µM. It also gave a TGI (HCT-15) of 20.2 µM and a CC50 (HCT-15; [3]) of over 100 µM.
